Assay outcomes: PubChem, several laboratories
Rows were chosen to be rich in hits. Some 11% of all compounds tested hit in one or more screens of this group.
SF-1 act – activators of human nuclear receptor SF-1; CHO-K1 Gal4-SF-1 LBD luciferase reporter; % increase over DMSO SF-1-specific signal; activation, % at 10 µM; actives 1.9% (n = 65,000); AID 522;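 active = activation above the mean activation of all tested compounds plus 3 SD, cut at about 50% in these data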
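Material: CHO-K1 cells with Gal4–hSF-1 LBD chimera plus Gal4-driven luciferase / Input: 4,000 CHO-K1 cells per well / Incubation: compound exposure 20 h at 37 °C / Signal: luminescence read 15 min after SteadyLite luciferase reagent, after room-temperature equilibration / Read-out: percent activation versus DMSO / Benchmarks: DMSO negative control and −SF1 background wells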
D1 allo mod – allosterically modulates the human D1 dopamine receptor | P21728 | HEK293 D1, CRE-luciferase, dopamine EC30 potentiation; actives deviate in either direction | B-score at 10 µM | actives 5.9% (n = 58,000);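 active = luminescence count or its row- and column-corrected plate score outside the 99.7% band of the plate's sample wells, on either side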
Target sequence (P21728 whole entry, looked up): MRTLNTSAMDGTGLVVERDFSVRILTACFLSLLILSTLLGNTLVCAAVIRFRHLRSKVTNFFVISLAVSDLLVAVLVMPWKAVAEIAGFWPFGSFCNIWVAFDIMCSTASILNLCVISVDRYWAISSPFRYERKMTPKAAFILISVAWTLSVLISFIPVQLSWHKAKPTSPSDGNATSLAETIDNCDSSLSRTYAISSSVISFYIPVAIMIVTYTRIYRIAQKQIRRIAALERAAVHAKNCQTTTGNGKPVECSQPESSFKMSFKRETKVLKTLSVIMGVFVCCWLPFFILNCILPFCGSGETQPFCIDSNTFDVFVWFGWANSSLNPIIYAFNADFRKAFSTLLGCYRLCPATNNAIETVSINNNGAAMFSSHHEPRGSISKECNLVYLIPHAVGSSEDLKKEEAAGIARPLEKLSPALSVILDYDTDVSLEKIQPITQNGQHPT
RORA act – activates the human nuclear receptor RORA | P35398 | CHO-K1 Gal4-RORA LBD luciferase reporter, luminescence; percent increase over mock-subtracted basal signal | activation, % at 10 µM | actives 1.5% (n = 65,000) | AID 560;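 active = activation above the mean of all tested compounds plus 3 SD, cut at about 49% in these data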
M1 agonist – agonists of M1 muscarinic receptor; B-score at 10 µM; CHO-M1 cells, Fluo-4 calcium fluorescence, agonist mode; stronger effect = higher value; actives 3% (n = 64,000);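 active = fluorescence rise, raw or as B-score row- and column-corrected plate score, outside the 99.7% band of its plate's samples, either direction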
M1 antagonist – antagonists of rat M1 muscarinic receptor | P08482 | CHO-M1 cells, Fluo-4 calcium, ACh EC80 antagonist mode; stronger effect = lower value | B-score at 10 µM | actives 3.4% (n = 64,000) | AID 628;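 active = calcium fluorescence response, raw or row-and-column corrected B-score, differing from the plate sample mean either way at a set confidence level, mostly lower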
Htt clearance – mutant huntingtin protein clearance; HeLa Exon1htt(103Q)mCFP, aggregate imaging; zero = plate's median compound well; inhibition, % at 1.5 µM; actives 0.42% (n = 47,000); AID 853;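 active = inhibition of aggregate fluorescence above about 70%, also judged a hit by eye on the cell image, limit read from the data, passing the limit was not always enough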;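 note: cells exposed to compound for three days before fixation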
A number is an active result; n = inactive; x = no result given.

SMILES	SF-1 act	D1 allo mod	RORA act	M1 agonist	M1 antagonist	Htt clearance
CN1CC=C2C(C#N)=C(N)C(C#N)(C#N)[C@H](c3cccs3)[C@H]2C1	x	x	x	x	x	n
COc1ccccc1OCCn1cc(C(=O)c2ccco2)c2ccccc21	n	n	n	4.58	n	n
c1ccc2nc(-c3nc4ccccc4o3)ccc2c1	n	-3.95	n	n	n	x
CC(C)OC(=O)c1ccc(NC(=O)C2C3CC4OC(=O)C2C4C3)cc1 (configuration not stated)	56.4	n	n	n	n	x
O=C(CSc1ncccn1)NCc1ccccc1Cl	68.3	n	n	n	n	n
CC(C)CC(C(=O)NCc1ccccn1)N1C(=O)c2ccccc2C1=O (configuration not stated)	n	n	n	n	n	x
N#CC(c1nc2ccccc2nc1N1CCCCC1)S(=O)(=O)c1ccc(Cl)cc1 (configuration not stated)	n	-2.52	n	n	n	x
COc1ccccc1N(C(C)=O)c1nc(C)cc(C)c1C#N	x	x	x	x	x	n
Cc1ccc(C)c(NC(=O)CSc2nnc(-c3ccccc3)n2N)c1	n	n	n	n	n	x
COCCN(C(C)=O)c1nnc(-c2ccccn2)s1	n	n	n	n	n	n
CCOc1ccc(NC(=O)CN(C)CC(=O)NC2CCCc3ccccc32)cc1OCC (configuration not stated)	n	n	n	n	n	n
O=C(NCc1ccc2c(c1)OCO2)Oc1ccccc1	n	n	n	n	n	x
CCOC(=O)CSc1nc(C)cc(=O)[nH]1	n	n	n	n	n	71
Cc1nc(/N=C\N(C)C)sc1C(=O)Nc1ccccc1	n	n	52.0	n	n	n
CCc1[nH]nc2c1C(c1ccc(Br)s1)C(C#N)=C(N)O2 (configuration not stated)	n	x	n	n	2.5	n
CC1Cc2ccccc2N1C(=O)CSc1nc2c(c(=O)n(C)c(=O)n2C)n1Cc1ccccc1 (configuration not stated)	n	n	n	n	n	x
CCc1nnc(NC(=O)CSc2nc3c(cc2C#N)CCCC3)s1	78.5	n	n	n	n	n
CCCC(C)NC1=NCCCCC1 (configuration not stated)	x	x	x	x	x	n
CCOc1ccc(NC(=O)C(C)Sc2nnnn2C)cc1 (configuration not stated)	n	n	n	n	n	n
CC(C)(C)C(=O)NC1CCN(C(=O)N2CCCC2)CC1	n	n	n	n	n	99.2
COCCCNC(=O)CCn1c(=O)c2ccccc2n(CC(=O)Nc2c(C)cccc2C)c1=O	n	x	n	x	x	n
COc1ccc(-c2noc(CCCC(=O)NCc3ccco3)n2)cc1OC	n	n	n	n	n	x
O=C(c1ccco1)N1CCN(C(=O)c2cccc3c2C(=O)N(C2CCCCC2)C3)CC1	n	-3.39	n	x	x	x
CCOC(=O)c1sc2nc(C)cc(C)c2c1NC(=O)c1ccco1	n	n	n	n	n	x
CCN(CC)C(=O)N1c2ccccc2C=Cc2ccccc21	x	x	x	x	x	n
SMILES	SF-1 act	D1 allo mod	RORA act	M1 agonist	M1 antagonist	Htt clearance
CC(=O)Nc1ccc(S(=O)(=O)N2CCN(CC(=O)NC3CCCC3)CC2)cc1	n	n	n	n	n	n
CCOC(=O)c1ccc(NC(=O)C(CC)CC)cc1	n	n	n	n	n	n
COc1ccc(-n2nc(C(=O)NCC(=O)N3CCN(c4ccccn4)CC3)c3ccccc3c2=O)cc1	60	n	n	n	n	x
CC(=O)NCc1cn2c(C)csc2n1	n	n	n	n	n	x
COc1cc(S(=O)(=O)N(C)C)ccc1F	n	n	n	n	n	x
CCN1C(=O)/C(=C\N2CCCc3ccccc32)SC1=S	n	n	n	n	n	x
O=C(C1CC(c2ccc(F)cc2)=NO1)N1CCCCC1 (configuration not stated)	54.6	n	n	n	n	n
Cc1ccc(C(=O)Nc2ccc3c(c2)ncn3C)cc1	n	n	52.0	n	n	x
CC(C)(C)NS(=O)(=O)c1ccc(CCC(=O)N2CCCCC2)cc1	n	n	n	n	n	x
C=C(C)COc1ccc(-c2[nH]ncc2Oc2cccc(OC)c2)c(O)c1	n	n	n	n	n	n
COc1ccccc1-n1c(=O)oc2ccc(Cl)cc2c1=O	n	-2.3	n	n	n	n
COc1cccc(-c2nnc(SCC(=O)Nc3ccc4c(c3)OCCO4)n2Cc2ccco2)c1	n	n	n	5.82	n	x
Cc1ccc(Cn2nnc3c(=O)[nH]c(C4CCN(S(=O)(=O)c5ccc(F)cc5)CC4)nc32)cc1	n	n	n	n	n	x
CCOC(=O)c1ccc(NC(=O)N(CC)CC)cc1	63	n	n	n	n	n
